Laboratory results taken from ChEMBL document CHEMBL1144922 (J Med Chem, 2003).
Values belong to the molecule of their own block, whether it stands above or below them.

Assays:
[1] = test system: Human immunodeficiency virus 1; test: Anti-HIV activity against multidrug resistant HIV JSL strain by inhibition of HIV p24 antigen expression in peripheral blood mononuclear cells(PBMC); assay type: functional, organism-based
Method in brief: (§1)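 Read-out was HIV p24 antigen expression in peripheral blood mononuclear cells infected with multidrug-resistant HIV-1. Values with standard deviation are means of at least three experiments, and values without one come from a single experiment. Wild-type strain HIV104pre was the reference. Protease amino acid substitutions of each strain were characterised.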

MT2 [2] = test: Anti-HIV activity based on inhibition of HIV-1 induced cytopathogenicity in MT-2 cells.; assay type: functional, cell-based; conditions: Homo sapiens
Method in brief: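 IC50 from inhibition of HIV-induced cytopathic effect in MT-2 cells. Values with SD are means of at least three independent experiments; values without SD come from a single experiment.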

[3] = test system: Human immunodeficiency virus 1; test: Anti-HIV activity against multidrug resistant HIV TM strain by inhibition of HIV p24 antigen expression in peripheral blood mononuclear cells(PBMC); assay type: functional, organism-based; method in brief: as §1
MT2 [4] = test: Cytotoxicity based on reduction of the viability of mock-infected MT-2 cells.; assay type: functional; conditions: Homo sapiens
Method in brief: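 CC50 taken as the concentration reducing the viability of mock-infected (uninfected) MT-2 cells. Values with SD are means of at least three independent experiments; values without SD come from a single experiment.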

[5] = Selectivity index was determined as ratio of reduction of the viability of mock-infected MT-2 cells/inhibition of HIV-1 induced cytopathogenicity in MT-2 cells.; assay type: functional, MT2
[6] = biological target: Human immunodeficiency virus type 1 protease (Human immunodeficiency virus 1, UniProt Q72874); test: Inhibitory activity against HIV-1 protease
Method in brief: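 Ki against HIV-1 protease. Enzyme reaction rate was obtained by SELDI-MS quantitation of the remaining parent peptide substrate.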

[7] = test system: Human immunodeficiency virus 1; test: Anti-HIV activity against multidrug resistant HIV MM strain by inhibition of HIV p24 antigen expression in peripheral blood mononuclear cells(PBMC); assay type: functional, organism-based; method in brief: as §1
[8] = test system: Human immunodeficiency virus; test: Inhibitory activity against wild type strain,HIV104pre.; assay type: functional, organism-based; conditions: Human immunodeficiency virus 1
Method in brief: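 Activity against the wild-type strain HIV104pre was read as inhibition of HIV p24 antigen expression in peripheral blood mononuclear cells (PBMC).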

SMILES: CC(C)(C)NC(=O)[C@@H]1C[C@@H]2CCCC[C@@H]2CN1C[C@@H](O)[C@H](Cc1ccccc1)NC(=O)[C@@H](C[S+]([O-])c1ccc2ccccc2c1)NS(C)(=O)=O (some centres not stated)
IC50 [1]: 0.22 µM | IC50 (MT2 [2]): 0.0095 µM | IC50 [3]: 0.034 µM | CC50 (MT2 [4]): 3.9 µM | SI [5]: 410 | Ki [6]: 0.00012 µM | IC50 [7]: 0.032 µM | IC50 [8]: 0.015 µM

SMILES: CC(C)CN(C[C@@H](O)[C@H](Cc1ccccc1)NC(=O)O[C@H]1CCOC1)S(=O)(=O)c1ccc(N)cc1
IC50 [1]: 0.8 µM | IC50 (MT2 [2]): 0.036 µM | IC50 [3]: 0.48 µM | CC50 (MT2 [4]): > 100 µM | IC50 [7]: 0.53 µM | IC50 [8]: 0.02 µM

IC50 (MT2 [2]): > 1 µM
SMILES: CC(C)CN(C[C@H](O)[C@@H](/C=C/[C@@H](C[S+]([O-])c1ccc2ccccc2c1)NS(C)(=O)=O)Cc1ccccc1)S(=O)(=O)c1ccc(N)cc1 (some centres not stated)

SMILES: CC(C)CN(C[C@@H](O)[C@@H](/C=C/[C@@H](C[S+]([O-])c1ccc2ccccc2c1)NS(C)(=O)=O)Cc1ccccc1)S(=O)(=O)c1ccc(N)cc1 (some centres not stated)
IC50 [1]: 0.34 µM | IC50 (MT2 [2]): 0.16 µM | IC50 [3]: > 1 µM | CC50 (MT2 [4]): 8 µM | SI [5]: 58 | Ki [6]: 0.00038 µM | IC50 [7]: 0.52 µM | IC50 [8]: 0.18 µM

IC50 (MT2 [2]): > 1 µM
SMILES: CC(C)(C)NC(=O)[C@@H]1C[C@@H]2CCCC[C@@H]2CN1CC(O)[C@@H](/C=C/[C@@H](CS(=O)(=O)c1ccc2ccccc2c1)NS(C)(=O)=O)Cc1ccccc1 (some centres not stated)

IC50 (MT2 [2]): > 1 µM
SMILES: CC(C)(C)NC(=O)[C@@H]1C[C@@H]2CCCC[C@@H]2CN1CC(O)[C@@H](/C=C/[C@@H](C[S+]([O-])c1ccc2ccccc2c1)NS(C)(=O)=O)Cc1ccccc1 (some centres not stated)

SMILES: CC(C)CN(C[C@@H](O)[C@H](Cc1ccccc1)NC(=O)[C@@H](C[S+]([O-])c1ccc2ccccc2c1)NS(C)(=O)=O)S(=O)(=O)c1ccc(N)cc1 (some centres not stated)
IC50 [1]: 0.025 µM | IC50 (MT2 [2]): 0.066 µM | IC50 [3]: 0.043 µM | CC50 (MT2 [4]): 33 µM | SI [5]: 500 | Ki [6]: 0.0001 µM | IC50 [7]: 0.036 µM | IC50 [8]: 0.031 µM

IC50 (MT2 [2]): 0.017 µM | IC50 [8]: 0.019 µM
SMILES: CC(C)(C)NC(=O)[C@@H]1C[C@@H]2CCCC[C@@H]2CN1C[C@@H](O)[C@H](Cc1ccccc1)NC(=O)[C@H](CC(N)=O)NC(=O)c1ccc2ccccc2n1
CC50 (MT2 [4]): 11 µM

SMILES: Cc1cn([C@H]2C[C@H](N=[N+]=[N-])[C@@H](CO)O2)c(=O)[nH]c1=O [ZIDOVUDINE]
IC50 [1]: 0.064 µM | IC50 (MT2 [2]): 0.027 µM | IC50 [3]: 0.043 µM | CC50 (MT2 [4]): > 100 µM | IC50 [7]: 0.037 µM | IC50 [8]: 0.0025 µM
